# Results: ChEMBL document CHEMBL1147340, “1H- and 13C-nmr assignments of phyllanthin and hypophyllanthin: lignans that enhance cytotoxic responses with cultured multidrug-resistant cells” (J Nat Prod, 1993)
# Tests used:
# [1] = test system: P388; assay: Cytotoxicity against mouse P388 cells after 2 to 4 days by SRB assay; format: functional; conditions: read-out: ED50 (the source's name)
# Outline: (§1)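 Test compounds in 10% DMSO added to cell suspensions and incubated 2–4 days at 37° (100% humidity, 5% CO2). Cells fixed with cold 50% TCA for 1 h at 4°, stained with sulforhodamine B, washed with 1% HOAc and solubilized in 10 mM Tris base. OD read at 515 nm; percent growth calculated relative to controls. Top concentration tested 20 μg/ml.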
# [2] = Cytotoxicity against human BCA1 cells after 2 to 4 days by SRB assay; format: functional; conditions: read-out: ED50 (the source's name); outline: as §1
# [3] = Cytotoxicity against human LUC1 cells after 2 to 4 days by SRB assay; format: functional; conditions: read-out: ED50 (the source's name); outline: as §1
# [4] = test system: SK-MEL-2; assay: Cytotoxicity against human SK-MEL-2 cells after 2 to 4 days by SRB assay; format: functional; conditions: read-out: ED50 (the source's name); outline: as §1
# [5] = test system: Col2; assay: Cytotoxicity against human Col2 cells after 2 to 4 days by SRB assay; format: functional; conditions: read-out: ED50 (the source's name); outline: as §1
# [6] = test system: A-431; assay: Cytotoxicity against human A431 cells after 2 to 4 days by SRB assay; format: functional; conditions: read-out: ED50 (the source's name); outline: as §1
# [7] = test system: LNCaP; assay: Cytotoxicity against human LNCAP cells after 2 to 4 days by SRB assay; format: functional; conditions: read-out: ED50 (the source's name); outline: as §1
# [8] = test system: ZR-75-1; assay: Cytotoxicity against human ZR-75-1 cells after 2 to 4 days by SRB assay; format: functional; conditions: read-out: ED50 (the source's name); outline: as §1
# [9] = Cytotoxicity against drug-sensitive human KB3 cells after 2 to 4 days by SRB assay; format: functional; conditions: read-out: ED50 (the source's name); outline: as §1
# [10] = Cytotoxicity against multidrug-resistant human KBV1 cells after 2 to 4 days by SRB assay in absence of vinblastine; format: functional; conditions: KB-V1, read-out: ED50 (the source's name)
# Outline: (§2)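 SRB growth assay on KB-V1 cells (compounds in 10% DMSO, 2–4 days at 37°, 5% CO2, TCA fixation, OD 515 nm, percent growth versus controls). Cells were given a range of compound concentrations, either alone or together with 1 μg/ml vinblastine.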
# [11] = Cytotoxicity against multidrug-resistant human KBV1 cells after 2 to 4 days by SRB assay in presence of vinblastine; format: functional; conditions: KB-V1, read-out: ED50 (the source's name); outline: as §2
# [12] = (§3) Displacement of [3H]vinblastine from p-glycoprotein in multidrug-resistant human KBV1 cell membrane vesicles by liquid scintillation counting; format: cell membranes
# Outline: (§4)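 Membrane vesicles were made from KB-V1 cells by homogenization, a 35% sucrose cushion and 100,000 × g pelleting. Incubated 20 min at room temperature, then filtered onto BSA-prewashed glass fiber. Nonspecific binding taken with 1 mM unlabeled vinblastine. Read by scintillation counting and expressed as percent.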
# [13] = Cytotoxicity against multidrug-resistant human KBV1 cells at 1 ug/mL after 2 to 4 days by SRB assay in presence of vinblastine; format: functional; conditions: KB-V1, read-out: ED50 (the source's name)
# [14] = test system: KBV1; assay: as §3; format: cell membranes; outline: as §4
Compound,EC50 [1] [µg/mL],EC50 [2] [µg/mL],EC50 [3] [µg/mL],EC50 [4] [µg/mL],EC50 [5] [µg/mL],EC50 [6] [µg/mL],EC50 [7] [µg/mL],EC50 [8] [µg/mL],EC50 [9] [µg/mL],EC50 [10] [µg/mL],EC50 [11] [µg/mL],IC50 [12] [µg/mL],EC50 [13] [µg/mL],ED50 [14]
COC[C@@H]1Cc2cc(OC)c3c(c2[C@H](c2ccc(OC)c(OC)c2)[C@H]1COC)OCO3 [HYPOPHYLLANTHIN],> 20,> 20,> 20,> 20,> 20,> 20,> 20,> 20,> 20,> 20,3.8,> 160,–,–
COC[C@H](Cc1ccc(OC)c(OC)c1)[C@H](COC)Cc1ccc(OC)c(OC)c1 [PHYLLANTHIN],> 20,> 20,> 20,> 20,> 20,> 20,> 20,> 20,> 20,9,–,28,2.1,Dose-dependent effect
